# CHRM5 agonist: agonists of human muscarinic M5 receptor (CHRM5). P08912. 360,000 compounds, 0.19% hits. activation, % at 3 µM. AID 624037. CHO-K1 hM5 cells, Fluo-8 calcium fluorescence; 0% DMSO wells, 100% maximal acetylcholine response;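 active = activation above the run's mean over test compounds plus 3 SD, cut at about 23% in these data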;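 also: signal is peak over basal fluorescence ratio across the kinetic read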
# M5 PAM: CHRM5 positive allosteric modulation; AID 624038; P08912; 360,000 compounds, 0.3% hits; CHO-K1 hM5, Fluo-8 calcium, ACh EC20 PAM; 0% = ACh EC20, 100% = ACh EC100; activation, % at 3 µM;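 active = activation above the run cutoff, the mean activation of all test compounds plus 3 SD, cut at about 18% in these data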
#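 Assay system: CHO-K1 hM5 cells / Incubation: Fluo-8 loading 80 min at 37 °C plus 30 min room temperature / Technique: Fluo-8 calcium dye fluorescence, kinetic read / Repeats: single replicate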
# CHRM4 agonist: agonists of human muscarinic M4 receptor (CHRM4). P08173. CHO-K1 hM4/Gqi5, Fluo-8 calcium fluorescence; vehicle 0%, full acetylcholine response 100%. activation, % at 3 µM. 360,000 compounds, 0.14% hits;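 active = activation above the run mean over all test wells plus 3 SD, cut at about 32% in these data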;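 also: peak over basal fluorescence ratio per well then scaled between controls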
# Target sequence (P08173 whole entry, looked up): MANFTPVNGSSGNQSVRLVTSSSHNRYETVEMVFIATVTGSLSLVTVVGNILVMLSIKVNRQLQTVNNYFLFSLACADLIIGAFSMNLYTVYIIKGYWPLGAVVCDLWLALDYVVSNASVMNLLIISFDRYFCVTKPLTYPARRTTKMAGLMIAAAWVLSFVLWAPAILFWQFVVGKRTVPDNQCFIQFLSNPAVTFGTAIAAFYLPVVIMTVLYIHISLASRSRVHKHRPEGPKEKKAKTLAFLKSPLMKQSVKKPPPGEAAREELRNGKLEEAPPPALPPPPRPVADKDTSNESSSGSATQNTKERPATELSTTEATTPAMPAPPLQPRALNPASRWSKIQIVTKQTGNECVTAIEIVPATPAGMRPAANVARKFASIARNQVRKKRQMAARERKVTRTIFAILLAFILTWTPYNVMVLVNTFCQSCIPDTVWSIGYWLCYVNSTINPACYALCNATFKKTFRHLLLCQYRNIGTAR
# CHRM4 PAM: positive allosteric modulators of human muscarinic M4 receptor | P08173 | CHO-K1 hM4/Gqi5, Fluo-8 calcium fluorescence, ACh EC20; 0% = ACh EC20, 100% = maximal ACh | activation, % at 3 µM | 360,000 compounds, 0.4% hits;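 active = activation above its plate's cutoff, the mean activation of sample wells plus 3 SD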
# M5 antag: blocks acetylcholine activation of human M5 receptor; P08912; CHO-hM5 cells, Fluo-8 calcium fluorescence, ACh EC80; inhibition, % at 3 µM; 360,000 compounds, 0.59% hits;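 active = inhibition above a per-plate cutoff, the mean of that plate's test compounds plus 3 SD, cut at about 27% in these data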
# M4 antag: antagonists of human muscarinic M4 receptor (CHRM4); P08173; CHO-hM4 cells, ACh EC80, Fluo-8 calcium fluorescence; inhibition, % at 3 µM; 360,000 compounds, 0.73% hits; AID 624125;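 active = inhibition above its plate's cutoff, the mean inhibition of sample wells plus 3 SD, cut at about 27% in these data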
# Numbers stand for hits; i = inactive; nt = not tested or not shown. The list is not random: actives were taken first. Their share in the collection is about 1.8%.
SMILES,CHRM5 agonist,M5 PAM,CHRM4 agonist,CHRM4 PAM,M5 antag,M4 antag
OC[C@@H]1CN(Cc2cccnc2)C[C@H](n2cnc3c(N4CCN(c5ccccc5)CC4)ncnc32)O1,i,i,i,i,i,i
Cc1cc2c(c(=O)n1Cc1ccco1)C(c1cccnc1)C(C#N)=C(N)O2 (configuration not stated),i,i,i,30,i,i
C[C@@H]1CN([C@H](C)CO)C(=O)CCCn2cc(nn2)CO[C@H]1CN(C)C(=O)c1ccc2ccn(C)c2c1,i,i,i,i,i,i
COC(=O)[C@@]12C[C@@H](CC(=O)N3CCC(c4ccccc4)CC3)C(=O)N(Cc3ccco3)C1=CCC(C)(C)C2,i,i,i,i,i,i
O=C(CCNS(=O)(=O)c1ccccc1)NCC1CCCCC1,i,i,i,21,i,i
COc1ccccc1-c1noc(CCC(=O)Nc2cccnc2)n1,i,i,i,i,i,i
COc1ccc(C(=O)c2sc(Nc3ccccc3)c(C(=O)Nc3ccc(OC)c(OC)c3)c2N)cc1,i,i,i,i,i,i
COc1ccccc1C(=O)CSc1ccccn1,i,i,i,i,27.2,i
CC1=NOC(=O)/C1=C\c1ccc(-c2cccc(Cl)c2)o1,i,i,i,i,i,54
Cc1nc2ccc(C(=O)NCCc3c[nH]c4ccccc34)cn2c1N(C)C(=O)CCc1ccccc1,i,i,i,i,i,i
OCCN1CCN(CC/C=C2/c3ccccc3Sc3ccc(Cl)cc32)CC1,i,i,i,i,i,i
CC1(C(=O)O)CCN1C(=O)c1cccnc1Oc1ccccc1 (configuration not stated),i,i,i,i,i,i
CCN1CCN(c2ccc(NC(=O)c3cccc(S(=O)(=O)N4CCCC4)c3)cc2)CC1,i,i,i,i,50,i
C/C(=N\NC(=O)c1cc2c(s1)CCC(C)C2)c1ccc[nH]1 (configuration not stated),i,i,41,i,i,i
COc1cccc(N2CCN(C(=O)c3cccn4c(=O)c5c(C)c(C)sc5nc34)CC2)c1,i,19,i,i,i,i
CCCNC(=O)C1(C)CCCN(Cc2ccc(-c3ccccn3)cc2)C1 (configuration not stated),i,i,i,i,i,i
CC1(c2ccc(OC(F)F)cc2)NC(=O)N(CC(=O)Nc2cccnc2Cl)C1=O (configuration not stated),43,i,i,i,i,i
CC(C)(C)n1nnnc1C(c1ccccc1)N1CCN(C/C=C/c2ccccc2)CC1 (configuration not stated),i,i,i,i,68,28
COc1cc2c(cc1OC)C(c1ccc3c(c1)Cc1ccccc1-3)OC(=O)C2 (configuration not stated),i,i,i,i,i,i
O=S1(=O)CC(O)C(Nc2ccc(Cl)cc2)C1 (configuration not stated),i,i,i,i,i,i
CN1[C@@H]2CC(OC(=O)[C@H](CO)c3ccccc3)C[C@H]1[C@@H]1O[C@@H]12 (some centres not stated),nt,nt,i,i,nt,100
COc1ccc(-c2csc(N(CCCN(C)C)C(=O)c3ccccc3C)n2)cc1,i,i,i,i,i,i
O=c1ccc(-c2n[nH]c(=S)n2-c2ccc(F)c(Cl)c2)n[nH]1,i,i,i,i,i,i
Cc1ccc2c(c1)[C@H]1[C@H](CO2)[C@H](c2ccccc2)[C@]2(C)C(=O)Nc3ccc(Cl)cc3C(=O)N12,i,i,i,i,i,i
COc1ccc(C(c2nnnn2-c2ccc3c(c2)OCCO3)N2CCN(C/C=C/c3ccccc3)CC2)cc1 (configuration not stated),i,i,i,i,67,35
SMILES,CHRM5 agonist,M5 PAM,CHRM4 agonist,CHRM4 PAM,M5 antag,M4 antag
O=c1c2ccccc2nc(/C=C/c2ccccc2)n1CCCO,i,i,i,i,i,i
Oc1ccc(C23CCCC2C2(CCCC2)c2ccc(O)cc2O3)c(O)c1 (configuration not stated),i,i,59.4,i,i,i
CCOC(=O)C1=CCN(S(=O)(=O)c2ccc(Cl)cc2)C1c1ccccc1 (configuration not stated),i,i,i,i,i,i
CC(C)C[C@H]1CNC(=S)N1CC1CCN(CC2CCC(C(C)(C)C)CC2)CC1 (some centres not stated),i,i,i,i,35,50
OC[C@@H]1CN(Cc2ccc(-c3ccccc3)cc2)C[C@H](n2cnc3c(Nc4ccccc4)ncnc32)O1,i,i,i,i,i,37
Cc1ccc2c(c1)[C@H]1[C@H](CO2)[C@H](c2ccccc2)[C@]2(C)C(=O)Nc3ccccc3C(=O)N12,i,i,i,i,i,60
CCC(CC)C(=O)N(C)c1c(C)nc2c(OCc3ccc(Cl)cc3Cl)cccn12,i,i,i,i,i,i
O=C(NCc1ccc2c(c1)OCO2)c1nnc(Cc2ccc(F)cc2)o1,i,i,i,i,i,i
CCN(CC)CCCCCCCCOC(=O)c1cc(OC)c(OC)c(OC)c1,i,i,i,i,i,28.9
C=CCN(C)CC/C=C1\c2ccccc2CSc2ccccc21,i,i,i,i,62.0,52.1
CCOC(=O)c1cnc2c(C(=O)OC)cccc2c1NCCN1CCOCC1,i,i,i,i,i,i
Cc1ccc(C2CC(=O)c3cnc(NC(=O)c4ccco4)nc3C2)cc1 (configuration not stated),i,22,i,15,i,i
C[C@@H]1CN([C@H](C)CO)C(=O)CCCn2cc(nn2)CO[C@H]1CN(C)S(=O)(=O)c1ccccc1F,i,i,i,i,i,i
COc1ccc(CCNC(=O)CS(=O)(=O)c2cn(CC(=O)N3CCCC3)c3ccccc23)cc1OC,i,i,i,i,i,27
Cc1cc(C)n2nc(SCC(=O)N3CCC(C)CC3)nc2n1,i,i,i,i,i,i
COc1ccc(N2CCN(C(=O)CSc3nnc4n3C(C)(C)Cc3ccccc3-4)CC2)cc1,i,i,i,i,i,i
CC1(C(=O)NS(=O)(=O)c2ccc(Cl)cc2)CCN1C(=O)CCc1cccs1 (configuration not stated),i,i,i,i,i,i
COCCn1c(SCC(=O)Nc2ccc(NC(=O)c3ccco3)c(OC)c2)nc2ccccc2c1=O,i,i,i,20,i,i
Cc1ccc(S(=O)(=O)/N=C2/NC(=O)/C(=C\c3cc(Br)cc(Br)c3O)S2)cc1,35,i,i,i,i,i

# Screening data as filed in PubChem BioAssay.
